Experimental data taken from ChEMBL document CHEMBL4177769, “Highly Selective and Potent Ectonucleotide Pyrophosphatase-1 (NPP1) Inhibitors Based on Uridine 5'-Pα,α-Dithiophosphate Analogues” (J Med Chem, 2018).
Activity calls are given as the source filed them. The calls are words filed in the database; no cut-off is given here.

What was measured:
[1] = Drug metabolism at 2 mM at basic pH after 5 days by 31P NMR method; assay type: physicochemical; details: read-out: Drug metabolism
[2] = Drug metabolism at 2 mM at pH 1.7 at room temperature after 20 days by 31P NMR method; assay type: physicochemical; details: read-out: Drug metabolism
[3] = Drug metabolism at 2 mM at acidic pH after 5 days by 31P NMR method; assay type: physicochemical; details: read-out: Drug metabolism
[4] = Drug metabolism at 2 mM at pH 11.7 at room temperature after 20 days by 31P NMR method; assay type: physicochemical; details: read-out: Drug metabolism
[5] = Drug level treated with UTP 5'-O-Palpha,alpha-dithiophosphate at 2 mM at pH 11.7 at room temperature after 25 days by 31P NMR method; assay type: physicochemical; details: pH 11.7, 600 h, 2000 µM
[6] = Half life of the compound at pH 7.4; assay type: physicochemical
[7] = Drug level treated with diuridine 5'-O-Palpha,alpha,5''-O-Palpha,alpha-tetrathiotetraphosphate at 2 mM at pD 12.6 at room temperature after 16 days by 31P NMR method; assay type: physicochemical; details: 384 h, 2000 µM
[8] = Drug level treated with UTP 5'-O-Palpha,alpha-dithiophosphate-beta,gamma-methylene at 2 mM at pH 11.7 at room temperature after 25 days by 31P NMR method; assay type: physicochemical; details: pH 11.7, 600 h, 2000 µM
[9] = target: P2Y purinoceptor 4 (Homo sapiens) (UniProt P51582); assay: Agonist activity at recombinant human P2RY4 expressed in AD293 cells assessed as increase in intracellular calcium levels by Fluo-4/AM dye-based spectrofluorometer; assay type: functional, cell-based
P2Y purinoceptor 4 (Homo sapiens), sequence (P51582 whole entry): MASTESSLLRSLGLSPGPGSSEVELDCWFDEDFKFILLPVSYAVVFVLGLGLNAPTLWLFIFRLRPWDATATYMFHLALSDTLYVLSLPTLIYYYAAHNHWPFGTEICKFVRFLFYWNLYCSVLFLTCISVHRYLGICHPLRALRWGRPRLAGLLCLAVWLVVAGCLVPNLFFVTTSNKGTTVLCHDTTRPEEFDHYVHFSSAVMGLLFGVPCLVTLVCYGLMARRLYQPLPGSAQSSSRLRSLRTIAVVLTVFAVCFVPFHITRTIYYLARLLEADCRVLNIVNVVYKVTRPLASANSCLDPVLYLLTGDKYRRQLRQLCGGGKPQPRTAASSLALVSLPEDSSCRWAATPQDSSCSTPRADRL
Procedure, shortened: (§1)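 Human P2Y2, P2Y4 or P2Y6 receptor stably expressed in AD293 cells. Compound at 100 μM. Agonism read as change in intracellular calcium (Δ[Ca2+]i), with UDP or UTP as control.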

[10] = target: P2Y purinoceptor 2 (Homo sapiens) (UniProt P41231); assay: Agonist activity at recombinant human P2RY2 expressed in AD293 cells assessed as increase in intracellular calcium levels by Fluo-4/AM dye-based spectrofluorometer; assay type: functional, cell-based; procedure, shortened: as §1
P2Y purinoceptor 2 (Homo sapiens), sequence (P41231 whole entry): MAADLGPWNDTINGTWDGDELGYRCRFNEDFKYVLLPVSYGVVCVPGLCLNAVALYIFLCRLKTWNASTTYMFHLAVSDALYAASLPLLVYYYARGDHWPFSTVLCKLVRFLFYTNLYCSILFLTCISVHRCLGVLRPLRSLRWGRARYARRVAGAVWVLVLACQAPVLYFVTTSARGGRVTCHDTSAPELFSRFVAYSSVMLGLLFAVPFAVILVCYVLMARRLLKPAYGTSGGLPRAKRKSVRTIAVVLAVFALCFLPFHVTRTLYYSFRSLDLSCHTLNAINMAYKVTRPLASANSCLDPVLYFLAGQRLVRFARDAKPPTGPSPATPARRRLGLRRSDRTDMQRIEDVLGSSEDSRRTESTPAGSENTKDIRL

[11] = Stability of the compound assessed as air oxidation at room temperature at 1.8 mM after 3 weeks by 31P NMR method; assay type: physicochemical; details: 504 h, 1800 µM
[12] = target: T1, Ectonucleotide pyrophosphatase/phosphodiesterase family member 1 (Homo sapiens) (UniProt P22413); assay: Inhibition of human NPP1 at 100 uM using ATP as substrate preincubated for 3 mins followed by substrate addition measured after 25 mins
T1 sequence (whole entry): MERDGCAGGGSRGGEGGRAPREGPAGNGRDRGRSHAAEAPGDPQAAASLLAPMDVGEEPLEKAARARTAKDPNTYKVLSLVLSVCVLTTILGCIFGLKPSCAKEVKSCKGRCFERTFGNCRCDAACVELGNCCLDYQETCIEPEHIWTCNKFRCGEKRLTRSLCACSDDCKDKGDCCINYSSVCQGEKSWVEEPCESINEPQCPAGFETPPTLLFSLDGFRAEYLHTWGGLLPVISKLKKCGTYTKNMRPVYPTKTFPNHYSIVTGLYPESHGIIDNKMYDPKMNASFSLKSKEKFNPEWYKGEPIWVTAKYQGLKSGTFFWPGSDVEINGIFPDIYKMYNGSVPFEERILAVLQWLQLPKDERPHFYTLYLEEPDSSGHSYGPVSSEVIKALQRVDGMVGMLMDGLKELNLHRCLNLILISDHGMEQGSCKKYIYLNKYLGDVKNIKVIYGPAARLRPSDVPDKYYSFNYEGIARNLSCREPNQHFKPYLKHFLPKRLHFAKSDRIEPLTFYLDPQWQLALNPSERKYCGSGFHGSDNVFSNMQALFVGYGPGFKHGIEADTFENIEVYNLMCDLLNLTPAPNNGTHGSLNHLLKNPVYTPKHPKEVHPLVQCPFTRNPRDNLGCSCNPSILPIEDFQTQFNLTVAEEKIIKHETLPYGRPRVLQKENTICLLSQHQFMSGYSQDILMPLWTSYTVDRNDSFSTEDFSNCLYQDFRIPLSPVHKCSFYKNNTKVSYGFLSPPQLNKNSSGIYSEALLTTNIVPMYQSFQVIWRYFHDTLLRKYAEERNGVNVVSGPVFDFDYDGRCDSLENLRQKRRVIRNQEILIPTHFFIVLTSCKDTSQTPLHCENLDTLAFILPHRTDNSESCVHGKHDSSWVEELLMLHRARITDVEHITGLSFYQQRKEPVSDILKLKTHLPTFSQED
Procedure, shortened: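 Human NPP1 cell lysate in mM 1 CaCl2, 140 NaCl, 5 KCl, 50 Tris pH 8.5, 37 °C. Compound at 100 μM, 3 min preincubation, 100 μM ATP substrate. Stopped after 25 min by heating 2 min at 95 °C. Pyrophosphate measured with a commercial kit.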

[13] = target: P2Y purinoceptor 6 (Homo sapiens) (UniProt Q15077); assay: Agonist activity at recombinant human P2RY6 expressed in AD293 cells assessed as increase in intracellular calcium levels by Fluo-4/AM dye-based spectrofluorometer; assay type: functional, cell-based; procedure, shortened: as §1
P2Y purinoceptor 6 (Homo sapiens), sequence (Q15077 whole entry): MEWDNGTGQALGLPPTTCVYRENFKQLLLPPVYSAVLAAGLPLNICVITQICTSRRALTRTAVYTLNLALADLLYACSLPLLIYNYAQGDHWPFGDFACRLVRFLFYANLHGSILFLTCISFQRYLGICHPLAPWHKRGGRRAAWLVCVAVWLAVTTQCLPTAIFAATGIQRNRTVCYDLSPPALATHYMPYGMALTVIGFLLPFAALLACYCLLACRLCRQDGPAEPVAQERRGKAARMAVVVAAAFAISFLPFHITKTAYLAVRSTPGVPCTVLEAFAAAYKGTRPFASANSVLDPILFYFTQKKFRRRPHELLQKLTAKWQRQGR

[14] = target: T1, Ectonucleotide pyrophosphatase/phosphodiesterase family member 1 (Homo sapiens); assay: Inhibition of human NPP1 at 100 uM using pNP-TMP as substrate preincubated for 3 mins followed by substrate addition measured after 15 mins relative to control
Procedure, shortened: (§2)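 Human NPP1 (4−5 μg) or NPP3 (12−14 μg) cell lysate in mM 1 CaCl2, 140 NaCl, 5 KCl, 50 Tris pH 8.5, 37 °C. Compound at 100 μM, 3 min preincubation, 100 μM pNP-TMP substrate. p-Nitrophenol read at 405 nm after 15 min. Blank with enzyme added at end subtracted. Activity without compound taken as 100%. At least two independent experiments in triplicate.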

[15] = target: P2Y purinoceptor 6 (Homo sapiens) (UniProt Q15077); assay: Agonist activity at recombinant human P2RY6 expressed in AD293 cells assessed as increase in intracellular IP1 levels; assay type: functional, cell-based
Procedure, shortened: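 Human P2Y6 receptor stably expressed in AD293 cells. Compound at 100 μM. Gq activation read as accumulation of inositol 1-phosphate (IP1).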

[16] = target: T2, Ectonucleotide pyrophosphatase/phosphodiesterase family member 3 (Homo sapiens) (UniProt O14638); assay: Inhibition of human NPP3 at 100 uM using pNP-TMP as substrate preincubated for 3 mins followed by substrate addition measured after 15 mins; procedure, shortened: as §2
T2 sequence (whole entry): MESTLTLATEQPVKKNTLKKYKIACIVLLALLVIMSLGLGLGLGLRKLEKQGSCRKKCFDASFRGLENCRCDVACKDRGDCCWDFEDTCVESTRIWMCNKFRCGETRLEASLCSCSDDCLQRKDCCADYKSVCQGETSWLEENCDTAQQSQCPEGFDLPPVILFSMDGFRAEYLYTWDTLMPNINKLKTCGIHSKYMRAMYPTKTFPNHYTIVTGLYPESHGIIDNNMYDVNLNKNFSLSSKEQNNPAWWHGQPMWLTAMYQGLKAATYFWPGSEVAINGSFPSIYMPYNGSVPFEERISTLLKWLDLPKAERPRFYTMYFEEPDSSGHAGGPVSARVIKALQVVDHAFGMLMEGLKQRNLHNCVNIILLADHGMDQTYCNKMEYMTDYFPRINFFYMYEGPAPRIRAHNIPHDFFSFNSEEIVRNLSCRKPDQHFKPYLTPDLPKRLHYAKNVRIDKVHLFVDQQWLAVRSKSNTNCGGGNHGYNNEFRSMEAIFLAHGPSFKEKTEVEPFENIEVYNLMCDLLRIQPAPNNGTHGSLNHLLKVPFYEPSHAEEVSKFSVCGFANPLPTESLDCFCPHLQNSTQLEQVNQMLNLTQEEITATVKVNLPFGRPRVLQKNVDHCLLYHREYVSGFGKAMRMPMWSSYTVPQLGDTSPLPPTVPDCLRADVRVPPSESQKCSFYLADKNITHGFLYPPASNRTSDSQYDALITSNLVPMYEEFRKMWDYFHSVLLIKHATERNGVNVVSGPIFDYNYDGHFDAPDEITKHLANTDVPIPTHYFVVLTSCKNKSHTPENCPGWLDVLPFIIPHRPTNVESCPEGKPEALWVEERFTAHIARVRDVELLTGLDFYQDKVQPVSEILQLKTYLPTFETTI

[17] = target: T3, Ectonucleoside triphosphate diphosphohydrolase 3 (Homo sapiens) (UniProt O75355); assay: Inhibition of human NTPDase3 at 100 uM using ATP as substrate preincubated for 3 mins followed by substrate addition measured after 10 mins by malachite green reagent-based assay
T3 sequence (whole entry): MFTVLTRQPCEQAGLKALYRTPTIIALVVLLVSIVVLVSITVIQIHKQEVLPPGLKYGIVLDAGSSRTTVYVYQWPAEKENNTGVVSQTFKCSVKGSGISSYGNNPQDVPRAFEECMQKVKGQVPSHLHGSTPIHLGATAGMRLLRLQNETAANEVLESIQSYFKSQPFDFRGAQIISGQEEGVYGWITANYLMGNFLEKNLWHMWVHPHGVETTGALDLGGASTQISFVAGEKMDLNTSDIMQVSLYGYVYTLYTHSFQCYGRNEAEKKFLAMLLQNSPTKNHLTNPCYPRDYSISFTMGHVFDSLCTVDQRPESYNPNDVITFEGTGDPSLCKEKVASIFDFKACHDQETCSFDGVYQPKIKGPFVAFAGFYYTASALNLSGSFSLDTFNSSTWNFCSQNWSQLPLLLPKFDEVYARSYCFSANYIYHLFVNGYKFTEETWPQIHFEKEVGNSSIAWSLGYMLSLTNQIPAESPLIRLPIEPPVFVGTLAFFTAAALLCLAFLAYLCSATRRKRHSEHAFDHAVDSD
Procedure, shortened: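 Compound at 100 μM, 3 min preincubation, 100 μM ATP, 10 min. Stopped with malachite green; Pi read at 630 nm. Blank with enzyme added after stop subtracted. Activity with ATP alone taken as 100%.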

[18] = Drug level treated with UTP 5'-O-Palpha,alpha-dithiophosphate-beta,gamma-methylene at 2 mM at pH 1.7 at room temperature after 25 days by 31P NMR method; assay type: physicochemical; details: pH 1.7, 600 h, 2000 µM
[19] = Drug metabolism at 2 mM at pH 1.7 at room temperature after 28 days by 31P NMR method; assay type: physicochemical; details: read-out: Drug metabolism

Which results are given for `O=c1ccn([C@@H]2O[C@H](COP(=O)(O)OP(=O)(O)OP(=O)(O)O)[C@@H](O)[C@H]2O)c(=O)[nH]1` [URIDINE TRIPHOSPHATE]?
degraded at 120 h, 2000 µM [1]: 8%; degraded at 480 h, 2000 µM [2]: 11%; degraded at 120 h, 2000 µM [3]: 5%; degraded at 480 h, 2000 µM [4]: 10%

With `O=c1ccn([C@@H]2O[C@H](COP(=O)(O)O)[C@@H](O)[C@H]2O)c(=O)[nH]1` as the compound, how does the Drug metabolism [5] read?
The Drug metabolism was “Metabolite_Detected”.

For `Nc1nc(SCc2ccccc2)nc2c1ncn2[C@@H]1O[C@H](COP(O)(=S)OP(=O)(O)OP(=O)(O)O)[C@@H](O)[C@H]1O` (some centres undefined), which degraded at 120 h, 2000 µM [3] is on record?
The degraded at 120 h, 2000 µM was 25%.

What about the half-life [6] of the same compound?
The half-life was 11 days.

For `OP(O)(=S)S`, which Drug metabolism [7] is on record?
Its Drug metabolism is “Metabolite_Detected”.

And the Drug metabolism [5]?
The Drug metabolism was “Metabolite_Detected”.

What about the Drug metabolism [8] of the same compound?
The Drug metabolism was “Metabolite_Detected”.

Which Drug metabolism [7] does the source give for `O=c1ccn([C@@H]2O[C@H](COP(O)(=S)S)[C@@H](O)[C@H]2O)c(=O)[nH]1` (some centres undefined) here?
The Drug metabolism was “Metabolite_Detected”.

What about the Drug metabolism [5] of the same compound?
The Drug metabolism was “Metabolite_Detected”.

What about the Drug metabolism [8] of the same compound?
The Drug metabolism was “Metabolite_Detected”.

What does the source list for `O=c1ccn([C@@H]2O[C@H](COP(=S)(S)OP(=O)(O)OP(=O)(O)OP(=S)(S)OC[C@H]3O[C@@H](n4ccc(=O)[nH]c4=O)[C@H](O)[C@@H]3O)[C@@H](O)[C@H]2O)c(=O)[nH]1` (some centres undefined)?
degraded at 120 h, 2000 µM [1]: 9%; Activity [9]: inactive; Activity [10]: inactive; Stability [11]: Stable; inhibition [12]: Active; Activity [13]: Active; degraded at 120 h, 2000 µM [3]: 6%; inhibition [14]: 80 to 100%; Activity [15]: Active; inhibition [16]: 27%; inhibition [17]: 24%

Which results are given for `O=P(O)(O)CP(=O)(O)O` [MEDRONIC ACID]?
Drug metabolism [8]: Metabolite_Detected; Drug metabolism [18]: Metabolite_Detected

With `O=c1ccn([C@@H]2O[C@H](COP(O)(=S)SCCS)[C@@H](O)[C@H]2O)c(=O)[nH]1` (some centres undefined) as the compound, how does the Drug metabolism [5] read?
Its Drug metabolism is “Metabolite_Detected”.

And the Drug metabolism [8]?
The Drug metabolism was “Metabolite_Detected”.

For `O=c1ccn([C@@H]2O[C@H](COP(=O)(O)OP(=O)(O)O)[C@@H](O)[C@H]2O)c(=O)[nH]1` [URIDINE_DIPHOSPHATE], which degraded at 672 h, 2000 µM [19] is on record?
The degraded at 672 h, 2000 µM was 7%.
